Reference: ChEMBL document CHEMBL3627671, “Novel derivatives of nitro-substituted salicylic acids: Synthesis, antimicrobial activity and cytotoxicity” (Bioorg Med Chem, 2015)
≈ marks a conversion by molar mass, not a printed value.

How the values were obtained:
Assay type in all cases: functional
[1] = system: Trichophyton mentagrophytes; experiment: Antifungal activity against Trichophyton mentagrophytes 445 after 24 hrs by microdilution broth method; conditions: Trichophyton mentagrophytes, 445, 24 h
Lichtheimia corymbifera [2] = experiment: Antifungal activity against Absidia corymbifera 272 after 24 hrs by microdilution broth method; conditions: Lichtheimia corymbifera, 272, 24 h
Procedure, shortened: (§1)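 CLSI M27-A3 broth microdilution in RPMI 1640 with glutamine, buffered to pH 7.0 with MOPS; DMSO diluent. Yeast inoculum 5 × 10^3 ± 0.2 CFU/mL. Moulds grown on Sabouraud agar 3–10 days before spore harvest, final inoculum 0.5-5 × 10^4 CFU/mL, checked in a Bürker chamber. Incubated dark, humid, 35 °C, read at 24 and 48 h visually and at 540 nm. MIC taken as ≥80% (yeasts) or ≥50% (filamentous) growth reduction versus control.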

Mycobacterium kansasii [3] = experiment: Antimycobacterial activity against Mycobacterium kansasii 6509/96 after 7 days; conditions: 6509/96, 168 h
Procedure, shortened: (§2)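 Šula's semisynthetic medium micromethod at 37 °C, read after 7, 14 and 21 days. The 1.0 McFarland suspension was diluted 10^-4. MIC determined. 6509/96 is a clinical isolate.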

Trichosporon asahii [4] = experiment: Antifungal activity against Trichosporon asahii 1188 after 48 hrs by microdilution broth method; conditions: Trichosporon asahii, 1188, 48 h; procedure, shortened: as §1
Klebsiella pneumoniae [5] = experiment: Antibacterial activity against ESBL-positive Klebsiella pneumoniae J 14368/08 after 48 hrs by microdilution broth method; conditions: J 14368/08, 48 h
Procedure, shortened: (§3)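 Mueller-Hinton broth microdilution (modified M07-A07), pH 7.4 (±0.2). Compounds dissolved in DMSO, tested at final 500 to 0.49 µmol/L. Inoculum in sterile water matched to 0.5 McFarland. Incubated in the dark, humid atmosphere, 35 °C, read at 24 and 48 h visually and at 540 nm. MIC taken as ≥95% growth reduction (IC95) versus control.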

Mycobacterium kansasii [6] = experiment: Antimycobacterial activity against Mycobacterium kansasii 6509/96 after 14 days; conditions: 6509/96, 336 h; procedure, shortened: as §2
Mycobacterium kansasii [7] = experiment: Antimycobacterial activity against Mycobacterium kansasii 235/80 after 21 days; conditions: 235/80, 504 h; procedure, shortened: as §2
[8] = system: Mycobacterium tuberculosis; experiment: Antimycobacterial activity against Mycobacterium tuberculosis H37Rv 331/88 after 21 days; conditions: H37Rv 331/88, 504 h
Lichtheimia corymbifera [9] = experiment: Antifungal activity against Absidia corymbifera 272 after 48 hrs by microdilution broth method; conditions: Lichtheimia corymbifera, 272, 48 h; procedure, shortened: as §1
Staphylococcus aureus [10] = experiment: Antibacterial activity against methicillin-resistant Staphylococcus aureus H 5996/08 after 48 hrs by microdilution broth method; conditions: H 5996/08, 48 h
[11] = system: Staphylococcus epidermidis; experiment: Antibacterial activity against Staphylococcus epidermidis H 6966/08 after 24 hrs by microdilution broth method; conditions: H 6966/08, 24 h; procedure, shortened: as §3
Staphylococcus aureus [12] = experiment: Antibacterial activity against Staphylococcus aureus CCM 4516/08 after 48 hrs by microdilution broth method; conditions: CCM 4516/08, 48 h
Pseudomonas aeruginosa [13] = experiment: Antibacterial activity against Pseudomonas aeruginosa CCM 1961 after 24 hrs by microdilution broth method; conditions: CCM 1961, 24 h; procedure, shortened: as §3
Mycobacterium kansasii [14] = experiment: Antimycobacterial activity against Mycobacterium kansasii 235/80 after 14 days; conditions: 235/80, 336 h; procedure, shortened: as §2
Trichosporon asahii [15] = experiment: Antifungal activity against Trichosporon asahii 1188 after 24 hrs by microdilution broth method; conditions: Trichosporon asahii, 1188, 24 h; procedure, shortened: as §1
Aspergillus fumigatus [16] = experiment: Antifungal activity against Aspergillus fumigatus 231 after 24 hrs by microdilution broth method; conditions: Aspergillus fumigatus, 231, 24 h; procedure, shortened: as §1
Candida tropicalis [17] = experiment: Antifungal activity against Candida tropicalis 156 after 24 hrs by microdilution broth method; conditions: Candida tropicalis, 156, 24 h; procedure, shortened: as §1
Staphylococcus aureus [18] = experiment: Antibacterial activity against Staphylococcus aureus CCM 4516/08 after 24 hrs by microdilution broth method; conditions: CCM 4516/08, 24 h
Candida tropicalis [19] = experiment: Antifungal activity against Candida tropicalis 156 after 48 hrs by microdilution broth method; conditions: Candida tropicalis, 156, 48 h; procedure, shortened: as §1
Nakaseomyces glabratus [20] = experiment: Antifungal activity against Candida glabrata 20/I after 24 hrs by microdilution broth method; procedure, shortened: as §1
Klebsiella pneumoniae [21] = experiment: Antibacterial activity against ESBL-positive Klebsiella pneumoniae J 14368/08 after 24 hrs by microdilution broth method; conditions: J 14368/08, 24 h; procedure, shortened: as §3
Pichia kudriavzevii [22] = experiment: Antifungal activity against Candida krusei E28 after 24 hrs by microdilution broth method; conditions: E28, 24 h; procedure, shortened: as §1
[23] = system: Staphylococcus epidermidis; experiment: Antibacterial activity against Staphylococcus epidermidis H 6966/08 after 48 hrs by microdilution broth method; conditions: H 6966/08, 48 h; procedure, shortened: as §3
Enterococcus sp. [24] = experiment: Antibacterial activity against Enterococcus sp. J 14365/08 after 24 hrs by microdilution broth method; conditions: J 14365/08, 24 h; procedure, shortened: as §3
Escherichia coli [25] = experiment: Antibacterial activity against Escherichia coli CCM4517 after 48 hrs by microdilution broth method; conditions: CCM4517, 48 h; procedure, shortened: as §3
Enterococcus sp. [26] = experiment: Antibacterial activity against Enterococcus sp. J 14365/08 after 48 hrs by microdilution broth method; conditions: J 14365/08, 48 h; procedure, shortened: as §3
Mycobacterium avium [27] = experiment: Antimycobacterial activity against Mycobacterium avium 330/80 after 21 days; conditions: 330/80, 504 h
Pichia kudriavzevii [28] = experiment: Antifungal activity against Candida krusei E28 after 48 hrs by microdilution broth method; conditions: E28, 48 h; procedure, shortened: as §1
[29] = system: Trichophyton mentagrophytes; experiment: Antifungal activity against Trichophyton mentagrophytes 445 after 48 hrs by microdilution broth method; conditions: Trichophyton mentagrophytes, 445, 48 h
Nakaseomyces glabratus [30] = experiment: Antifungal activity against Candida glabrata 20/I after 48 hrs by microdilution broth method; procedure, shortened: as §1
Candida albicans [31] = experiment: Antifungal activity against Candida albicans ATCC 44859 after 48 hrs by microdilution broth method; conditions: ATCC 44859, 48 h; procedure, shortened: as §1
Klebsiella pneumoniae [32] = experiment: Antibacterial activity against Klebsiella pneumoniae D 11750/08 after 24 hrs by microdilution broth method; conditions: D 11750/08, 24 h; procedure, shortened: as §3
Escherichia coli [33] = experiment: Antibacterial activity against Escherichia coli CCM4517 after 24 hrs by microdilution broth method; conditions: CCM4517, 24 h; procedure, shortened: as §3
Klebsiella pneumoniae [34] = experiment: Antibacterial activity against Klebsiella pneumoniae D 11750/08 after 48 hrs by microdilution broth method; conditions: D 11750/08, 48 h; procedure, shortened: as §3
Pseudomonas aeruginosa [35] = experiment: Antibacterial activity against Pseudomonas aeruginosa CCM 1961 after 48 hrs by microdilution broth method; conditions: CCM 1961, 48 h; procedure, shortened: as §3
Aspergillus fumigatus [36] = experiment: Antifungal activity against Aspergillus fumigatus 231 after 48 hrs by microdilution broth method; conditions: Aspergillus fumigatus, 231, 48 h; procedure, shortened: as §1
Mycobacterium avium [37] = experiment: Antimycobacterial activity against Mycobacterium avium 330/80 after 14 days; conditions: 330/80, 336 h
[38] = system: Mycobacterium tuberculosis; experiment: Antimycobacterial activity against Mycobacterium tuberculosis H37Rv 331/88 after 14 days; conditions: H37Rv 331/88, 336 h
Candida albicans [39] = experiment: Antifungal activity against Candida albicans ATCC 44859 after 24 hrs by microdilution broth method; conditions: ATCC 44859, 24 h; procedure, shortened: as §1
Staphylococcus aureus [40] = experiment: Antibacterial activity against methicillin-resistant Staphylococcus aureus H 5996/08 after 24 hrs by microdilution broth method; conditions: H 5996/08, 24 h
Mycobacterium kansasii [41] = experiment: Antimycobacterial activity against Mycobacterium kansasii 235/80 after 7 days; conditions: 235/80, 168 h; procedure, shortened: as §2
Mycobacterium kansasii [42] = experiment: Antimycobacterial activity against Mycobacterium kansasii 6509/96 after 21 days; conditions: 6509/96, 504 h; procedure, shortened: as §2

Question: What does the source list for O=C(Nc1cccc([N+](=O)[O-])c1)c1ccc([N+](=O)[O-])cc1O?
Answer: MIC [1]: > 250 µM; MIC (Lichtheimia corymbifera [2]): > 250 µM; MIC (Mycobacterium kansasii [3]): 32 µM (≈ 9.7 µg/mL); MIC (Trichosporon asahii [4]): > 250 µM; MIC (Klebsiella pneumoniae [5]): > 250 µM; MIC (Mycobacterium kansasii [6]): 32 µM (≈ 9.7 µg/mL); MIC (Mycobacterium kansasii [7]): 62.5 µM (≈ 19 µg/mL); MIC [8]: 32 µM (≈ 9.7 µg/mL); MIC (Lichtheimia corymbifera [9]): > 250 µM; MIC (Staphylococcus aureus [10]): 125 µM (≈ 37.9 µg/mL); MIC [11]: 31.2 µM (≈ 9.48 µg/mL); MIC (Staphylococcus aureus [12]): 62.5 µM (≈ 19 µg/mL); MIC (Pseudomonas aeruginosa [13]): > 250 µM; MIC (Mycobacterium kansasii [14]): 32 µM (≈ 9.7 µg/mL); MIC (Trichosporon asahii [15]): > 250 µM; MIC (Aspergillus fumigatus [16]): > 250 µM; MIC (Candida tropicalis [17]): > 250 µM; MIC (Staphylococcus aureus [18]): 62.5 µM (≈ 19 µg/mL); MIC (Candida tropicalis [19]): > 250 µM; MIC (Nakaseomyces glabratus [20]): > 250 µM; MIC (Klebsiella pneumoniae [21]): > 250 µM; MIC (Pichia kudriavzevii [22]): > 250 µM; MIC [23]: 62.5 µM (≈ 19 µg/mL); MIC (Enterococcus sp. [24]): > 250 µM; MIC (Escherichia coli [25]): > 250 µM; MIC (Enterococcus sp. [26]): > 250 µM; MIC (Mycobacterium avium [27]): 125 µM (≈ 37.9 µg/mL); MIC (Pichia kudriavzevii [28]): > 250 µM; MIC [29]: > 250 µM; MIC (Nakaseomyces glabratus [30]): > 250 µM; MIC (Candida albicans [31]): > 250 µM; MIC (Klebsiella pneumoniae [32]): > 250 µM; MIC (Escherichia coli [33]): > 250 µM; MIC (Klebsiella pneumoniae [34]): > 250 µM; MIC (Pseudomonas aeruginosa [35]): > 250 µM; MIC (Aspergillus fumigatus [36]): > 250 µM; MIC (Mycobacterium avium [37]): 125 µM (≈ 37.9 µg/mL); MIC [38]: 32 µM (≈ 9.7 µg/mL); MIC (Candida albicans [39]): > 250 µM; MIC (Staphylococcus aureus [40]): 125 µM (≈ 37.9 µg/mL); MIC (Mycobacterium kansasii [41]): 32 µM (≈ 9.7 µg/mL); MIC (Mycobacterium kansasii [42]): 32 µM (≈ 9.7 µg/mL)

Question: Which results are given for O=C(Nc1ccc([N+](=O)[O-])cc1)c1ccc([N+](=O)[O-])cc1O?
Answer: MIC [1]: > 500 µM; MIC (Lichtheimia corymbifera [2]): > 500 µM; MIC (Mycobacterium kansasii [3]): 32 µM (≈ 9.7 µg/mL); MIC (Trichosporon asahii [4]): > 500 µM; MIC (Klebsiella pneumoniae [5]): > 500 µM; MIC (Mycobacterium kansasii [6]): 32 µM (≈ 9.7 µg/mL); MIC (Mycobacterium kansasii [7]): 32 µM (≈ 9.7 µg/mL); MIC [8]: 16 µM (≈ 4.85 µg/mL); MIC (Lichtheimia corymbifera [9]): > 500 µM; MIC (Staphylococcus aureus [10]): 31.2 µM (≈ 9.48 µg/mL); MIC [11]: 62.5 µM (≈ 19 µg/mL); MIC (Staphylococcus aureus [12]): 62.5 µM (≈ 19 µg/mL); MIC (Pseudomonas aeruginosa [13]): 500 µM (≈ 152 µg/mL); MIC (Mycobacterium kansasii [14]): 16 µM (≈ 4.85 µg/mL); MIC (Trichosporon asahii [15]): > 500 µM; MIC (Aspergillus fumigatus [16]): > 500 µM; MIC (Candida tropicalis [17]): > 500 µM; MIC (Staphylococcus aureus [18]): 62.5 µM (≈ 19 µg/mL); MIC (Candida tropicalis [19]): > 500 µM; MIC (Nakaseomyces glabratus [20]): > 500 µM; MIC (Klebsiella pneumoniae [21]): 500 µM (≈ 152 µg/mL); MIC (Pichia kudriavzevii [22]): > 500 µM; MIC [23]: 62.5 µM (≈ 19 µg/mL); MIC (Enterococcus sp. [24]): 500 µM (≈ 152 µg/mL); MIC (Escherichia coli [25]): > 500 µM; MIC (Enterococcus sp. [26]): > 500 µM; MIC (Mycobacterium avium [27]): 62.5 µM (≈ 19 µg/mL); MIC (Pichia kudriavzevii [28]): > 500 µM; MIC [29]: > 500 µM; MIC (Nakaseomyces glabratus [30]): > 500 µM; MIC (Candida albicans [31]): > 500 µM; MIC (Klebsiella pneumoniae [32]): 500 µM (≈ 152 µg/mL); MIC (Escherichia coli [33]): 500 µM (≈ 152 µg/mL); MIC (Klebsiella pneumoniae [34]): > 500 µM; MIC (Pseudomonas aeruginosa [35]): > 500 µM; MIC (Aspergillus fumigatus [36]): > 500 µM; MIC (Mycobacterium avium [37]): 62.5 µM (≈ 19 µg/mL); MIC [38]: 8 µM (≈ 2.43 µg/mL); MIC (Candida albicans [39]): > 500 µM; MIC (Staphylococcus aureus [40]): 31.2 µM (≈ 9.48 µg/mL); MIC (Mycobacterium kansasii [41]): 8 µM (≈ 2.43 µg/mL); MIC (Mycobacterium kansasii [42]): 32 µM (≈ 9.7 µg/mL)
